According to ChEMBL document CHEMBL1165950, “Design and synthesis of new potent anticancer pyrazoles with high FLT3 kinase inhibitory selectivity” (Bioorg Med Chem, 2010):

Assays:
Type in all cases: functional
SK-OV-3 = assay: Cytotoxicity against human SKOV3 cells assessed as cell growth at 10 uM; details: read-out: Activity
Procedure, shortened: (§1)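 NCI-60 screen: cells grown in RPMI 1640 with 5% FBS and 2 mM L-glutamine, plated at 5000–40,000 cells/well according to doubling time, and preincubated 24 h at 37 °C, 5% CO2. The single 10 µM dose (DMSO stock) was added, then incubated 48 h. Cells were TCA-fixed and stained with 0.4% SRB, read at 515 nm, and growth % calculated against time-zero and control plates.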

SNB-75 = assay: Cytotoxicity against human SNB75 cells assessed as cell growth at 10 uM; details: read-out: Activity; procedure, shortened: as §1
SF-539 = assay: Cytotoxicity against human SF539 cells assessed as cell growth at 10 uM; details: read-out: Activity; procedure, shortened: as §1
MOLT-4 = assay: Cytotoxicity against human MOLT4 cells assessed as cell growth at 10 uM; details: read-out: Activity; procedure, shortened: as §1
UACC-257 = assay: Cytotoxicity against human UACC257 cells assessed as cell growth at 10 uM; details: read-out: Activity; procedure, shortened: as §1
NCI-H226 = assay: Cytotoxicity against human NCI-H226 cells assessed as cell growth at 10 uM; details: read-out: Activity; procedure, shortened: as §1
EKVX = assay: Cytotoxicity against human EKVX cells assessed as cell growth at 10 uM; details: read-out: Activity
Procedure, shortened: (§2)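 Single-dose NCI-60 screen at 10 µM. Cells were grown in RPMI 1640 with 5% FBS and 2 mM L-glutamine, then treated for 48 h at 37 °C. Protein was measured by SRB staining with absorbance at 515 nm. Percentage growth was recorded, and inhibition percentage was calculated as 100 minus growth percentage.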

NCI-H460 = assay: Cytotoxicity against human NCI-H460 cells assessed as cell growth at 10 uM; details: read-out: Activity; procedure, shortened: as §1
HOP-92 = assay: Cytotoxicity against human HOP92 cells assessed as cell growth at 10 uM; details: read-out: Activity; procedure, shortened: as §2
UACC-62 = assay: Cytotoxicity against human UACC62 cells assessed as cell growth at 10 uM; details: read-out: Activity; procedure, shortened: as §1
SK-MEL-2 = assay: Cytotoxicity against human SK-MEL-2 cells assessed as cell growth at 10 uM; details: read-out: Activity; procedure, shortened: as §1
A498 = assay: Cytotoxicity against human A498 cells assessed as cell growth at 10 uM; details: read-out: Activity; procedure, shortened: as §2
HCT-116 = assay: Cytotoxicity against human HCT116 cells assessed as cell growth at 10 uM; details: read-out: Activity; procedure, shortened: as §2
[1] = Growth inhibition of human NCI60 cells at 10 uM after 48 hrs by sulforhodamine B assay relative to control; details: NCI60, 48 h, read-out: GI
Procedure, shortened: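 Single-dose NCI screen at 10 µM across the 60-line panel, 48 h exposure at 37 °C after a 24 h preincubation. Adherent cells were fixed with cold TCA and stained with 0.4% SRB, and absorbance was read at 515 nm. Inhibition % was taken as 100 minus growth %, and the mean across all lines was reported.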

NCI-H522 = assay: Cytotoxicity against human NCI-H522 cells assessed as cell growth at 10 uM; details: read-out: Activity; procedure, shortened: as §1
DU-145 = assay: Cytotoxicity against human DU145 cells assessed as cell growth at 10 uM; details: read-out: Activity; procedure, shortened: as §2
MDA-MB-231 = assay: Cytotoxicity against human MDA-MB-231 cells assessed as cell growth at 10 uM; details: read-out: Activity; procedure, shortened: as §1
PC-3 = assay: Cytotoxicity against human PC3 cells assessed as cell growth at 10 uM; details: read-out: Activity; procedure, shortened: as §1
Malme-3M = assay: Cytotoxicity against human MALME-3M cells assessed as cell growth at 10 uM; details: read-out: Activity; procedure, shortened: as §1
M14 = assay: Cytotoxicity against human M14 cells assessed as cell growth at 10 uM; details: read-out: Activity; procedure, shortened: as §1
NCI-H322M = assay: Cytotoxicity against human NCI-H322M cells assessed as cell growth at 10 uM; details: read-out: Activity; procedure, shortened: as §1
OVCAR-5 = assay: Cytotoxicity against human OVCAR5 cells assessed as cell growth at 10 uM; details: read-out: Activity; procedure, shortened: as §1
OVCAR-3 = assay: Cytotoxicity against human OVCAR-3 cells assessed as cell growth at 10 uM; details: read-out: Activity; procedure, shortened: as §1
SK-MEL-28 = assay: Cytotoxicity against human SK-MEL-28 cells assessed as cell growth at 10 uM; details: read-out: Activity; procedure, shortened: as §1
[2] = Cytotoxicity against human Hs 578T cells assessed as cell growth at 10 uM; details: read-out: Activity; procedure, shortened: as §2
[3] = Cytotoxicity against human […] cells assessed as cell growth at 10 uM; details: read-out: Activity; procedure, shortened: as §1
TK-10 = assay: Cytotoxicity against human TK10 cells assessed as cell growth at 10 uM; details: read-out: Activity; procedure, shortened: as §1
UO-31 = assay: Cytotoxicity against human UO31 cells assessed as cell growth at 10 uM; details: read-out: Activity; procedure, shortened: as §1
NCI-H23 = assay: Cytotoxicity against human NCI-H23 cells assessed as cell growth at 10 uM; details: read-out: Activity; procedure, shortened: as §1
HCT-15 = assay: Cytotoxicity against human HCT15 cells assessed as cell growth at 10 uM; details: read-out: Activity; procedure, shortened: as §2
BT-549 = assay: Cytotoxicity against human BT549 cells assessed as cell growth at 10 uM; details: read-out: Activity; procedure, shortened: as §2
NCI/ADR-RES = assay: Cytotoxicity against human NCI/ADR-RES cells assessed as cell growth at 10 uM; details: read-out: Activity; procedure, shortened: as §1
U-251 = assay: Cytotoxicity against human U251 cells assessed as cell growth at 10 uM; details: read-out: Activity; procedure, shortened: as §1
OVCAR-4 = assay: Cytotoxicity against human OVCAR4 cells assessed as cell growth at 10 uM; details: read-out: Activity; procedure, shortened: as §1
A549 = assay: Cytotoxicity against human A549 cells assessed as cell growth at 10 uM; details: read-out: Activity; procedure, shortened: as §2
SNB-19 = assay: Cytotoxicity against human SNB19 cells assessed as cell growth at 10 uM; details: read-out: Activity; procedure, shortened: as §1
786-0 = assay: Cytotoxicity against human 786-0 cells assessed as cell growth at 10 uM; details: read-out: Activity; procedure, shortened: as §2
K562 = assay: Cytotoxicity against human K562 cells assessed as cell growth at 10 uM; details: read-out: Activity; procedure, shortened: as §2
HT-29 = assay: Cytotoxicity against human HT-29 cells assessed as cell growth at 10 uM; details: read-out: Activity; procedure, shortened: as §2
MDA-MB-468 = assay: Cytotoxicity against human MDA-MB-468 cells assessed as cell growth at 10 uM; details: read-out: Activity; procedure, shortened: as §1
SF-295 = assay: Cytotoxicity against human SF295 cells assessed as cell growth at 10 uM; details: read-out: Activity; procedure, shortened: as §1
HOP-62 = assay: Cytotoxicity against human HOP62 cells assessed as cell growth at 10 uM; details: read-out: Activity; procedure, shortened: as §2
SF-268 = assay: Cytotoxicity against human SF268 cells assessed as cell growth at 10 uM; details: read-out: Activity; procedure, shortened: as §1
SN12C = assay: Cytotoxicity against human SN12C cells assessed as cell growth at 10 uM; details: read-out: Activity; procedure, shortened: as §1
OVCAR-8 = assay: Cytotoxicity against human OVCAR8 cells assessed as cell growth at 10 uM; details: read-out: Activity; procedure, shortened: as §1
SK-MEL-5 = assay: Cytotoxicity against human SK-MEL-5 cells assessed as cell growth at 10 uM; details: read-out: Activity; procedure, shortened: as §1
SW-620 = assay: Cytotoxicity against human SW620 cells assessed as cell growth at 10 uM; details: read-out: Activity; procedure, shortened: as §1
CCRF-CEM = assay: Cytotoxicity against human CCRF-CEM cells assessed as cell growth at 10 uM; details: read-out: Activity; procedure, shortened: as §2
HCC 2998 = assay: Cytotoxicity against human HCC2998 cells assessed as cell growth at 10 uM; details: read-out: Activity; procedure, shortened: as §2
LOX IMVI = assay: Cytotoxicity against human LOXIMVI cells assessed as cell growth at 10 uM; details: read-out: Activity; procedure, shortened: as §1
ACHN = assay: Cytotoxicity against human ACHN cells assessed as cell growth at 10 uM; details: read-out: Activity; procedure, shortened: as §2
HL-60(TB) = assay: Cytotoxicity against human HL-60(TB) cells assessed as cell growth at 10 uM; details: read-out: Activity
Procedure, shortened: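 NCI 60-cell panel screen at a single concentration of 10 µM. Cells are grown in RPMI 1640 with 5% FBS and 2 mM L-glutamine and read by SRB protein staining at 515 nm. Percent growth is measured relative to time-zero and untreated controls; inhibition % is 100 minus growth %.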

MDA-MB-435 = assay: Cytotoxicity against human MDA-MB-435 cells assessed as cell growth at 10 uM; details: read-out: Activity; procedure, shortened: as §1
MCF7 = assay: Cytotoxicity against human MCF7 cells assessed as cell growth at 10 uM; details: read-out: Activity; procedure, shortened: as §1
KM12 = assay: Cytotoxicity against human KM12 cells assessed as cell growth at 10 uM; details: read-out: Activity; procedure, shortened: as §1
IGROV-1 = assay: Cytotoxicity against human IGROV1 cells assessed as cell growth at 10 uM; details: read-out: Activity; procedure, shortened: as §2
RXF 393 = assay: Cytotoxicity against human RXF393 cells assessed as cell growth at 10 uM; details: read-out: Activity; procedure, shortened: as §1
SR = assay: Cytotoxicity against human SR cells assessed as cell growth at 10 uM; details: read-out: Activity; procedure, shortened: as §1
CAKI-1 = assay: Cytotoxicity against human Caki1 cells assessed as cell growth at 10 uM; details: read-out: Activity; procedure, shortened: as §2
T47D = assay: Cytotoxicity against human T47D cells assessed as cell growth at 10 uM; details: read-out: Activity; procedure, shortened: as §1
COLO 205 = assay: Cytotoxicity against human COLO205 cells assessed as cell growth at 10 uM; details: read-out: Activity; procedure, shortened: as §2

Work on `COc1cc(C)cc(-c2nn(CC#N)cc2-c2ccnc(-c3ccc(C#N)cc3)c2)c1` yielded a growth at 10 µM (SK-OV-3) of 90.3%, a growth at 10 µM (SNB-75) of 57.4% and a growth at 10 µM (SF-539) of 89.1%. The growth at 10 µM (MOLT-4) was 71.8%, the growth at 10 µM (UACC-257) was 89.8% and the growth at 10 µM (NCI-H226) was 78.8%. The growth at 10 µM (EKVX) was 92%, the growth at 10 µM (NCI-H460) was 104% and the growth at 10 µM (HOP-92) was 75.3%. For the same compound, the growth at 10 µM (UACC-62) was 59.4%, the growth at 10 µM (SK-MEL-2) was 89.9% and the growth at 10 µM (A498) was 82.2%. It also gave a growth at 10 µM (HCT-116) of 80.3%, an inhibition of growth at 10 µM [1] of 14.4% and a growth at 10 µM (NCI-H522) of 70.4%. The growth at 10 µM (DU-145) was 109%, the growth at 10 µM (MDA-MB-231) was 80.8% and the growth at 10 µM (PC-3) was 85.9%. It also gave a growth at 10 µM (Malme-3M) of 111%, a growth at 10 µM (M14) of 104% and a growth at 10 µM (NCI-H322M) of 91.3%. It also gave a growth at 10 µM (OVCAR-5) of 97.9%, a growth at 10 µM (OVCAR-3) of 102% and a growth at 10 µM (SK-MEL-28) of 104%. For the same compound, the growth at 10 µM [2] was 93.4%, the growth at 10 µM [3] was 89.7% and the growth at 10 µM (TK-10) was 84.7%. For the same compound, the growth at 10 µM (UO-31) was 64.2%, the growth at 10 µM (NCI-H23) was 83.1% and the growth at 10 µM (HCT-15) was 75.9%. For the same compound, the growth at 10 µM (BT-549) was 99.3%, the growth at 10 µM (NCI/ADR-RES) was 76.8% and the growth at 10 µM (U-251) was 91.2%. It also gave a growth at 10 µM (OVCAR-4) of 76.2%, a growth at 10 µM (A549) of 83.6% and a growth at 10 µM (SNB-19) of 79.1%. The growth at 10 µM (786-0) was 96.5%, the growth at 10 µM (K562) was 82% and the growth at 10 µM (HT-29) was 85.2%. It also gave a growth at 10 µM (MDA-MB-468) of 42.9%, a growth at 10 µM (SF-295) of 102% and a growth at 10 µM (HOP-62) of 96.5%. For the same compound, the growth at 10 µM (SF-268) was 106%, the growth at 10 µM (SN12C) was 85.1% and the growth at 10 µM (OVCAR-8) was 84.2%. It also gave a growth at 10 µM (SK-MEL-5) of 63.4%, a growth at 10 µM (SW-620) of 101% and a growth at 10 µM (CCRF-CEM) of 85.6%. For the same compound, the growth at 10 µM (HCC 2998) was 89.3%, the growth at 10 µM (LOX IMVI) was 80.7% and the growth at 10 µM (ACHN) was 81.4%. It also gave a growth at 10 µM (HL-60(TB)) of 93.6%, a growth at 10 µM (MDA-MB-435) of 102% and a growth at 10 µM (MCF7) of 43.3%. For the same compound, the growth at 10 µM (KM12) was 102%, the growth at 10 µM (IGROV-1) was 90.9% and the growth at 10 µM (RXF 393) was 76.5%. For the same compound, the growth at 10 µM (SR) was 106%, the growth at 10 µM (CAKI-1) was 82.2% and the growth at 10 µM (T47D) was 37.6%. The growth at 10 µM (COLO 205) was 95.8%.
